Reference: ChEMBL document CHEMBL3865821, “Amino substituted benzimidazo[1,2-a]quinolines: Antiproliferative potency, 3D QSAR study and DNA binding properties” (Eur J Med Chem, 2016)
The source made the active and inactive calls. The rule behind the calls is not given here.

What was measured:
[1] = Binding affinity to duplex calf thymus DNA assessed as change in melting temperature at drug/DNA ratio of 0.5 by spectrophotometric analysis
Summary of the method: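 Calf-thymus DNA at 20 μM was heated with or without compound at 10 or 20 μM (drug/base-pair ratio 0.5 or 1) in BPE buffer (6 mM Na₂HPO₄, 2 mM NaH₂PO₄, 1 mM EDTA, pH 7.1). A260 was read every minute from 20 to 100 °C, rising 1 °C per min, and ΔTm was derived.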

[2] = Antiproliferative activity against human HCT116 cells after 72 hrs by MTT assay; type: functional, cell-based; conditions: HCT-116, 72 h
Summary of the method: (§1)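 Tumour cells were grown as monolayers in DMEM with 10 % FBS, 2 mM L-glutamine, penicillin and streptomycin at 37 °C under 5 % CO₂. Tenfold dilutions from 10^-8 to 10^-4 M were applied for 72 h, followed by MTT read at 570 nm. IC50 came from linear regression of percentage growth; at least two experiments, quadruplicate points.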

[3] = Antiproliferative activity against human MCF7 cells after 72 hrs by MTT assay; type: functional, cell-based; conditions: MCF7, 72 h; summary of the method: as §1
[4] = target: T1, DNA topoisomerase 1 (Homo sapiens) (UniProt P11387); test: Poison activity at human DNA topoisomerase 1 assessed as increase in intensity of nicked form of DNA at 100 uM using pUC19 supercoiled plasmid DNA as substrate preincubated for 15 mins followed by DNA topoisomerase 1 addition measured after 30 mins by agarose gel electrophoresis
T1 sequence (whole entry): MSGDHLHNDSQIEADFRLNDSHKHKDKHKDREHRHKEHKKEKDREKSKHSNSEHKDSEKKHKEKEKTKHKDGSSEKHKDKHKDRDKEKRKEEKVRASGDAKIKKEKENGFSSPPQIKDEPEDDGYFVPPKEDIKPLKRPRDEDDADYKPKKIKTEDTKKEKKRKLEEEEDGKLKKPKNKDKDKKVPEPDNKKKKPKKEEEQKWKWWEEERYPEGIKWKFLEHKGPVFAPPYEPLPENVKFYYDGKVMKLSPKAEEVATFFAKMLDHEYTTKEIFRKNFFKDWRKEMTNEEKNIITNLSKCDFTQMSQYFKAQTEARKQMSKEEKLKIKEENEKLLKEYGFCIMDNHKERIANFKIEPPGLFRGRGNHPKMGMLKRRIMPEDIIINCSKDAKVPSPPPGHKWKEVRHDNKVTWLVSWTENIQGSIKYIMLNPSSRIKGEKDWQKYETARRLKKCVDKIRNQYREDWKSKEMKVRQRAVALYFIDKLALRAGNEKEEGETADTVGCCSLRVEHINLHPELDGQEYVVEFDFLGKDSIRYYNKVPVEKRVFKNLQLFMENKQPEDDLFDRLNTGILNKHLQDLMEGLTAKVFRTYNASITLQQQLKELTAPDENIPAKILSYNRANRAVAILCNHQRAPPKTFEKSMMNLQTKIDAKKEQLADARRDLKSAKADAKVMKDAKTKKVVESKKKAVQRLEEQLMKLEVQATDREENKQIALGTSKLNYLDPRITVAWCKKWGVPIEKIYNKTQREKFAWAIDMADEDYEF
Summary of the method: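 Supercoiled pUC19 plasmid was treated with human topoisomerase I, alone or with compound, and topoisomers were resolved by agarose gel electrophoresis. Poisoning, seen as nicked plasmid, was assessed on ethidium bromide-containing agarose gels at up to 100 μM compound.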

[5] = Antiproliferative activity against human H460 cells after 72 hrs by MTT assay; type: functional, cell-based; conditions: NCI-H460, 72 h
Summary of the method: as §1, with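 “CO₂. They were seeded at 3×10^4 cells/mL (HCT 116, H460) or 5×10^4 cells/mL (MCF-7).” for “CO₂.”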

Work on N#Cc1c(N2CCCC2)c2ccc(N3CCCC3)cc2n2c1nc1ccccc12 yielded a ΔTm [1] of 0.6 °C, an IC50 ([2]; read-out: IC50) of 2 µM and an IC50 ([2]; read-out: pIC50 (converted)) of 2 µM. For the same compound, the IC50 ([3]; read-out: IC50) was 2 µM, the IC50 ([3]; read-out: pIC50 (converted)) was 2 µM and the Activity [4] was “Active”. The IC50 ([5]; read-out: IC50) was 12 µM and the IC50 ([5]; read-out: pIC50 (converted)) was 12 µM.
